From ChEMBL document CHEMBL3259614, “Design, synthesis, and structure-activity relationship studies of novel fused heterocycles-linked triazoles with good activity and water solubility” (J Med Chem, 2014)
In brackets after ≈: the same amount, converted by molar mass.

Legend:
Type in all cases: functional
Nakaseomyces glabratus = test: Antimicrobial activity against Candida glabrata 537 after 24 hrs by serial dilution method; conditions: Nakaseomyces glabratus, 537, 24 h
Method in brief: (§1)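 Broth serial dilution MIC in 96-well plates following NCCLS/CLSI methods. Compounds were dissolved in DMSO and serially diluted in growth medium, with incubation at 35 °C. […] C. parapsilosis 22019 served as the quality-control strain in each assay.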

Candida parapsilosis = test: Antimicrobial activity against Candida parapsilosis 22019 after 24 hrs by serial dilution method; conditions: Lodderomyces parapsilosis, 22019, 24 h; method in brief: as §1
Cryptococcus neoformans = test: Antimicrobial activity against Cryptococcus neoformans 32609 after 72 hrs by serial dilution method; conditions: Cryptococcus neoformans, 32609, 72 h; method in brief: as §1
Aspergillus fumigatus = test: Antimicrobial activity against Aspergillus fumigatus 7544 after 48 hrs by serial dilution method; conditions: Aspergillus fumigatus, 7544, 48 h; method in brief: as §1
Candida albicans [1] = test: Antimicrobial activity against Candida albicans SC5314 after 24 hrs by serial dilution method; conditions: SC5314, 24 h; method in brief: as §1
Candida albicans [2] = test: Antimicrobial activity against Candida albicans Y0109 after 24 hrs by serial dilution method; conditions: Y0109, 24 h; method in brief: as §1

Molecule `C[C@@H](N1CCc2nc(-c3cccc(Cl)c3)sc2C1)[C@](O)(Cn1cncn1)c1ccc(F)cc1F` has an MIC (Nakaseomyces glabratus) of 4 µg/mL (≈ 7.97 µM), an MIC (Candida parapsilosis) of 2 µg/mL (≈ 3.98 µM) and an MIC (Cryptococcus neoformans) of 2 µg/mL (≈ 3.98 µM). The MIC (Aspergillus fumigatus) was 32 µg/mL (≈ 63.7 µM), the MIC (Candida albicans [1]) was 4 µg/mL (≈ 7.97 µM) and the MIC (Candida albicans [2]) was 4 µg/mL (≈ 7.97 µM).

Molecule `C[C@@H](N1CCc2nc(-c3cccc(F)c3)sc2C1)[C@](O)(Cn1cncn1)c1ccc(F)cc1F` has an MIC (Nakaseomyces glabratus) of 8 µg/mL (≈ 16.5 µM), an MIC (Candida parapsilosis) of 2 µg/mL (≈ 4.12 µM) and an MIC (Cryptococcus neoformans) of 2 µg/mL (≈ 4.12 µM). The MIC (Aspergillus fumigatus) was 32 µg/mL (≈ 65.9 µM), the MIC (Candida albicans [1]) was 2 µg/mL (≈ 4.12 µM) and the MIC (Candida albicans [2]) was 2 µg/mL (≈ 4.12 µM).

For `Cc1cccc(-c2nc3c(s2)CN([C@H](C)[C@](O)(Cn2cncn2)c2ccc(F)cc2F)CC3)c1`, the MIC (Nakaseomyces glabratus) was 4 µg/mL (≈ 8.31 µM), the MIC (Candida parapsilosis) was 1 µg/mL (≈ 2.08 µM) and the MIC (Cryptococcus neoformans) was 4 µg/mL (≈ 8.31 µM). The MIC (Aspergillus fumigatus) was 32 µg/mL (≈ 66.4 µM), the MIC (Candida albicans [1]) was 2 µg/mL (≈ 4.15 µM) and the MIC (Candida albicans [2]) was 2 µg/mL (≈ 4.15 µM).

Work on `C[C@@H](N1CCc2nc(-c3cccc(Br)c3)sc2C1)[C@](O)(Cn1cncn1)c1ccc(F)cc1F` yielded an MIC (Nakaseomyces glabratus) of 8 µg/mL (≈ 14.6 µM), an MIC (Candida parapsilosis) of 2 µg/mL (≈ 3.66 µM) and an MIC (Cryptococcus neoformans) of 4 µg/mL (≈ 7.32 µM). For the same molecule, the MIC (Aspergillus fumigatus) was 32 µg/mL (≈ 58.6 µM), the MIC (Candida albicans [1]) was 2 µg/mL (≈ 3.66 µM) and the MIC (Candida albicans [2]) was 2 µg/mL (≈ 3.66 µM).

`COc1cccc(-c2nc3c(s2)CN([C@H](C)[C@](O)(Cn2cncn2)c2ccc(F)cc2F)CC3)c1` was tested, and the MIC (Nakaseomyces glabratus) was 1 µg/mL (≈ 2.01 µM), the MIC (Candida parapsilosis) was 1 µg/mL (≈ 2.01 µM) and the MIC (Cryptococcus neoformans) was 2 µg/mL (≈ 4.02 µM). The MIC (Aspergillus fumigatus) was 16 µg/mL (≈ 32.2 µM), the MIC (Candida albicans [1]) was 1 µg/mL (≈ 2.01 µM) and the MIC (Candida albicans [2]) was 1 µg/mL (≈ 2.01 µM).

`C[C@@H](N1CCc2nc(-c3ccc(C#N)cc3)sc2C1)[C@](O)(Cn1cncn1)c1ccc(F)cc1F` showed an MIC (Nakaseomyces glabratus) of 0.5 µg/mL (≈ 1.02 µM), an MIC (Candida parapsilosis) of 0.125 µg/mL (≈ 0.254 µM) and an MIC (Cryptococcus neoformans) of 0.125 µg/mL (≈ 0.254 µM). The MIC (Aspergillus fumigatus) was 16 µg/mL (≈ 32.5 µM), the MIC (Candida albicans [1]) was 0.0625 µg/mL (≈ 0.127 µM) and the MIC (Candida albicans [2]) was 0.125 µg/mL (≈ 0.254 µM).

For `C[C@@H](N1CCc2nc(-c3cccc(C#N)c3)sc2C1)[C@](O)(Cn1cncn1)c1ccc(F)cc1F`, the MIC (Nakaseomyces glabratus) was 2 µg/mL (≈ 4.06 µM), the MIC (Candida parapsilosis) was 2 µg/mL (≈ 4.06 µM) and the MIC (Cryptococcus neoformans) was 1 µg/mL (≈ 2.03 µM). The MIC (Aspergillus fumigatus) was 16 µg/mL (≈ 32.5 µM), the MIC (Candida albicans [1]) was 0.125 µg/mL (≈ 0.254 µM) and the MIC (Candida albicans [2]) was 0.125 µg/mL (≈ 0.254 µM).

In the case of `C[C@@H](N1CCc2nc(-c3cccs3)sc2C1)[C@](O)(Cn1cncn1)c1ccc(F)cc1F`, the MIC (Nakaseomyces glabratus) is reported as 0.5 µg/mL (≈ 1.06 µM), the MIC (Candida parapsilosis) is reported as 1 µg/mL (≈ 2.11 µM) and the MIC (Cryptococcus neoformans) is reported as 0.5 µg/mL (≈ 1.06 µM). It also gave an MIC (Aspergillus fumigatus) of 8 µg/mL (≈ 16.9 µM), an MIC (Candida albicans [1]) of 0.25 µg/mL (≈ 0.528 µM) and an MIC (Candida albicans [2]) of 0.25 µg/mL (≈ 0.528 µM).

`C[C@@H](N1CCc2nc(-c3ccco3)sc2C1)[C@](O)(Cn1cncn1)c1ccc(F)cc1F` gave an MIC (Nakaseomyces glabratus) of 0.5 µg/mL (≈ 1.09 µM), an MIC (Candida parapsilosis) of 1 µg/mL (≈ 2.19 µM) and an MIC (Cryptococcus neoformans) of 0.5 µg/mL (≈ 1.09 µM). The MIC (Aspergillus fumigatus) was 8 µg/mL (≈ 17.5 µM), the MIC (Candida albicans [1]) was 0.25 µg/mL (≈ 0.546 µM) and the MIC (Candida albicans [2]) was 1 µg/mL (≈ 2.19 µM).

`C[C@@H](N1CCc2nc(-c3ccncc3)sc2C1)[C@](O)(Cn1cncn1)c1ccc(F)cc1F` was tested, and the MIC (Nakaseomyces glabratus) was 0.125 µg/mL (≈ 0.267 µM), the MIC (Candida parapsilosis) was 0.125 µg/mL (≈ 0.267 µM) and the MIC (Cryptococcus neoformans) was 0.125 µg/mL (≈ 0.267 µM). It also gave an MIC (Aspergillus fumigatus) of 4 µg/mL (≈ 8.54 µM), an MIC (Candida albicans [1]) of 0.0312 µg/mL (≈ 0.0667 µM) and an MIC (Candida albicans [2]) of 0.0312 µg/mL (≈ 0.0667 µM).

Work on `C[C@@H](N1CCc2nc(-c3cncc(F)c3)sc2C1)[C@](O)(Cn1cncn1)c1ccc(F)cc1F` yielded an MIC (Nakaseomyces glabratus) of 0.125 µg/mL (≈ 0.257 µM), an MIC (Candida parapsilosis) of 0.25 µg/mL (≈ 0.514 µM) and an MIC (Cryptococcus neoformans) of 0.125 µg/mL (≈ 0.257 µM). It also gave an MIC (Aspergillus fumigatus) of 8 µg/mL (≈ 16.4 µM), an MIC (Candida albicans [1]) of 0.125 µg/mL (≈ 0.257 µM) and an MIC (Candida albicans [2]) of 0.125 µg/mL (≈ 0.257 µM).

`C[C@@H](N1CCc2nc(-c3cncc(C#N)c3)sc2C1)[C@](O)(Cn1cncn1)c1ccc(F)cc1F` gave an MIC (Nakaseomyces glabratus) of 0.5 µg/mL (≈ 1.01 µM), an MIC (Candida parapsilosis) of 0.25 µg/mL (≈ 0.507 µM) and an MIC (Cryptococcus neoformans) of 0.25 µg/mL (≈ 0.507 µM). The MIC (Aspergillus fumigatus) was 8 µg/mL (≈ 16.2 µM), the MIC (Candida albicans [1]) was 0.125 µg/mL (≈ 0.253 µM) and the MIC (Candida albicans [2]) was 0.25 µg/mL (≈ 0.507 µM).

`C[C@@H](N1CCc2nc(-c3ccc(C#N)nc3)sc2C1)[C@](O)(Cn1cncn1)c1ccc(F)cc1F` gave an MIC (Nakaseomyces glabratus) of 0.5 µg/mL (≈ 1.01 µM), an MIC (Candida parapsilosis) of 0.25 µg/mL (≈ 0.507 µM) and an MIC (Cryptococcus neoformans) of 0.25 µg/mL (≈ 0.507 µM). It also gave an MIC (Aspergillus fumigatus) of 8 µg/mL (≈ 16.2 µM), an MIC (Candida albicans [1]) of 0.0625 µg/mL (≈ 0.127 µM) and an MIC (Candida albicans [2]) of 0.0625 µg/mL (≈ 0.127 µM).

For `C[C@@H](N1CCc2nc(-c3ccc(F)nc3)sc2C1)[C@](O)(Cn1cncn1)c1ccc(F)cc1F`, the MIC (Nakaseomyces glabratus) was 0.125 µg/mL (≈ 0.257 µM), the MIC (Candida parapsilosis) was 0.25 µg/mL (≈ 0.514 µM) and the MIC (Cryptococcus neoformans) was 0.125 µg/mL (≈ 0.257 µM). For the same molecule, the MIC (Aspergillus fumigatus) was 8 µg/mL (≈ 16.4 µM), the MIC (Candida albicans [1]) was 0.0625 µg/mL (≈ 0.128 µM) and the MIC (Candida albicans [2]) was 0.125 µg/mL (≈ 0.257 µM).

In the case of `COc1ccc(-c2nc3c(s2)CN([C@H](C)[C@](O)(Cn2cncn2)c2ccc(F)cc2F)CC3)cn1`, the MIC (Nakaseomyces glabratus) is reported as 0.5 µg/mL (≈ 1 µM), the MIC (Candida parapsilosis) is reported as 0.5 µg/mL (≈ 1 µM) and the MIC (Cryptococcus neoformans) is reported as 0.25 µg/mL (≈ 0.501 µM). For the same molecule, the MIC (Aspergillus fumigatus) was 16 µg/mL (≈ 32.1 µM), the MIC (Candida albicans [1]) was 0.25 µg/mL (≈ 0.501 µM) and the MIC (Candida albicans [2]) was 0.25 µg/mL (≈ 0.501 µM).

`Cc1ncc(-c2nc3c(s2)CN([C@H](C)[C@](O)(Cn2cncn2)c2ccc(F)cc2F)CC3)cn1` was tested, and the MIC (Nakaseomyces glabratus) was 0.25 µg/mL (≈ 0.517 µM), the MIC (Candida parapsilosis) was 0.25 µg/mL (≈ 0.517 µM) and the MIC (Cryptococcus neoformans) was 0.25 µg/mL (≈ 0.517 µM). It also gave an MIC (Aspergillus fumigatus) of 16 µg/mL (≈ 33.1 µM), an MIC (Candida albicans [1]) of 0.0625 µg/mL (≈ 0.129 µM) and an MIC (Candida albicans [2]) of 0.0625 µg/mL (≈ 0.129 µM).

For `COc1ncc(-c2nc3c(s2)CN([C@H](C)[C@](O)(Cn2cncn2)c2ccc(F)cc2F)CC3)cn1`, the MIC (Nakaseomyces glabratus) was 0.25 µg/mL (≈ 0.5 µM), the MIC (Candida parapsilosis) was 0.25 µg/mL (≈ 0.5 µM) and the MIC (Cryptococcus neoformans) was 0.5 µg/mL (≈ 1 µM). For the same molecule, the MIC (Aspergillus fumigatus) was 8 µg/mL (≈ 16 µM), the MIC (Candida albicans [1]) was 0.0625 µg/mL (≈ 0.125 µM) and the MIC (Candida albicans [2]) was 0.125 µg/mL (≈ 0.25 µM).

`C[C@@H](N1CCc2sc(Br)cc2C1)[C@](O)(Cn1cncn1)c1ccc(F)cc1F` gave an MIC (Nakaseomyces glabratus) of 4 µg/mL (≈ 8.52 µM), an MIC (Candida parapsilosis) of 8 µg/mL (≈ 17 µM) and an MIC (Cryptococcus neoformans) of 2 µg/mL (≈ 4.26 µM). For the same molecule, the MIC (Aspergillus fumigatus) was 64 µg/mL (≈ 136 µM), the MIC (Candida albicans [1]) was 2 µg/mL (≈ 4.26 µM) and the MIC (Candida albicans [2]) was 4 µg/mL (≈ 8.52 µM).

Work on `C[C@@H](N1CCc2sc(-c3ccccc3)cc2C1)[C@](O)(Cn1cncn1)c1ccc(F)cc1F` yielded an MIC (Nakaseomyces glabratus) of 4 µg/mL (≈ 8.57 µM), an MIC (Candida parapsilosis) of 8 µg/mL (≈ 17.1 µM) and an MIC (Cryptococcus neoformans) of 2 µg/mL (≈ 4.29 µM). It also gave an MIC (Aspergillus fumigatus) of 32 µg/mL (≈ 68.6 µM), an MIC (Candida albicans [1]) of 1 µg/mL (≈ 2.14 µM) and an MIC (Candida albicans [2]) of 8 µg/mL (≈ 17.1 µM).

With `C[C@@H](N1CCc2sc(-c3ccc(F)cc3)cc2C1)[C@](O)(Cn1cncn1)c1ccc(F)cc1F` the MIC (Nakaseomyces glabratus) was 4 µg/mL (≈ 8.26 µM), the MIC (Candida parapsilosis) was 8 µg/mL (≈ 16.5 µM) and the MIC (Cryptococcus neoformans) was 2 µg/mL (≈ 4.13 µM). For the same molecule, the MIC (Aspergillus fumigatus) was 64 µg/mL (≈ 132 µM), the MIC (Candida albicans [1]) was 2 µg/mL (≈ 4.13 µM) and the MIC (Candida albicans [2]) was 2 µg/mL (≈ 4.13 µM).
